# Screening results (PubChem BioAssay)
# A selection: hits, their analogues and other compounds. The true share with any hit is near 2.7%.
# NR2E3 ag-1: human photoreceptor-specific nuclear receptor agonism | AID 602229 | inhibition of corepressor binding, % at 3.98 µM | CHO-S Gal4-NCOR/VP16-NR2E3 two-hybrid, luciferase | Q9Y5X4 | 0.35% of 360,000 active;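 active = inhibition above the mean of all tested compounds plus 3 SD, cut at about 70% in these data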;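 note: 0% = DMSO with NR2E3 transfected cells and 100% = cells lacking NR2E3 construct; higher means lower luciferase signal from less NR2E3 corepressor binding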
# NR1D1 modulator: Rev-erb alpha (human) modulation. P20393. Rev-erbα–FITC-DNA binding, fluorescence polarization, 90 min. activity, % at 10 µM. 0.79% of 370,000 active. AID 1259318;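 active = activity above about 14%, limit read from the data; passing the limit was not always enough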;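 note: 0% = DMSO wells with 35 nM protein and 100% = DMSO wells with 750 nM protein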
# Target sequence (P20393 whole entry, looked up): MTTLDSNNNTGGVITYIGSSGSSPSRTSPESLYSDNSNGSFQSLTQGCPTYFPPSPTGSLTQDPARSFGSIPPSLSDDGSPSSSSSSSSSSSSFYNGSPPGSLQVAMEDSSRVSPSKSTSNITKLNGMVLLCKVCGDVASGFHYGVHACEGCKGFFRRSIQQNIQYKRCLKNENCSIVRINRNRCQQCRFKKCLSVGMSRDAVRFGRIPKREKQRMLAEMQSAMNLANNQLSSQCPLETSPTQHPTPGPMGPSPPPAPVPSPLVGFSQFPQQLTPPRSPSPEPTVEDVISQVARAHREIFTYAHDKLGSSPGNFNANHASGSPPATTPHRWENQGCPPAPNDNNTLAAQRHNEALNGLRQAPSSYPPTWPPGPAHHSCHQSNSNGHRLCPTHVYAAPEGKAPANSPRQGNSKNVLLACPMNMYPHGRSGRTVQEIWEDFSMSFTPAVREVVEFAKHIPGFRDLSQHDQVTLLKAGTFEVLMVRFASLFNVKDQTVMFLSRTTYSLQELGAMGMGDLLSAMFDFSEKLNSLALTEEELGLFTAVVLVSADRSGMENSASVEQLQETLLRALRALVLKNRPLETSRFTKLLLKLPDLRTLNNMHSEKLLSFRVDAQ
# MC4R antagonist: human MC4R antagonism in cAMP assay. P32245. MC4R-expressing cells, MTII-stimulated cAMP, LANCE TR-FRET. inhibition, % at 6.5 µM. 0.48% of 360,000 active;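 active = inhibition above its plate's cutoff, the mean of tested wells on that plate plus 3 SD, cut at about 29% in these data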;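 note: 0% = Melanotan II alone and 100% = Melanotan II plus saturating MCL0020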
#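 system = U2OS cells with stable human MC4R expression | also added = Melanotan II challenge after compound preincubation | dosing = one concentration, 6.5 µM nominal | incubation = compound 30 min, challenge 1 h, detection 1 h | measured by = TR-FRET with Eu-cAMP and labeled anti-cAMP, 671 nm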
# NR2E3 ag-2: NR2E3 (human) agonism; Q9Y5X4; GST-NR2E3/biotin-RetCOR TR-FRET, 1536-well; inhibition of corepressor binding, % at 4.78 µM; 0.12% of 320,000 active; AID 2300;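 active = percent inhibition above the cutoff of mean plus 3 SD of all tested compounds, set per screening campaign, cut at about 20% in these data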;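 note: 0% = DMSO wells and 100% = biotin wells as full block of FRET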
#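 system = GST-tagged NR2E3 plus biotinylated RetCOR corepressor | input = 1.35 nM GST-NR2E3 | also added = 7 nM biotin-RetCOR | schedule = 5 h incubation at 4 °C | measured by = TR-FRET with europium anti-GST and streptavidin-D2, 340 nm excitation | read-out = percent loss of FRET ratio relative to control wells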
# PG9 Ab binder: binds the HIV-1 gp120 antibody PG9 | TR-FRET gp120-PG9 antibody binding | inhibition, % at 6.7 µM | 0.43% of 360,000 active; in the data active = inhibition above about 8.5%
# MC4R barr agon: agonists of human melanocortin 4 receptor (MC4R) beta-arrestin; P32245; 0.98% of 360,000 active; AID 540308; activation, % at 8.9 µM; U2OS MC4R beta-arrestin complementation, luminescence; percent of melanotan II response, DMSO zero;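 active = activation above a per-plate cutoff, the mean activation of sample wells on that plate plus 3 SD, cut at about 8% in these data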
# PG9 binder conf: confirmation of small molecules binding HIV-1 gp120 antibody PG9; shares compounds with PG9 Ab binder; TR-FRET PG9 antibody binding, biochemical; inhibition, % at 6.7 µM; 90% of 1,500 active; in the data active = inhibition above about 9%
# PGV04 Ab binding: counter-screen for PG9 binders: binding control antibody PGV04; shares compounds with PG9 Ab binder; TR-FRET PGV04 antibody-gp120 binding, biochemical; inhibition, % at 6.7 µM; 95% of 1,500 active; in the data active = inhibition above about 9.5%
# Rev-erbA confirm: Rev-erb alpha (human) modulation, hit confirmation; shares compounds with NR1D1 modulator; Rev-erb alpha FITC-DNA binding, fluorescence polarization, 90 min; activation, % at 25 µM; 61% of 3,000 active;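 active = activation at or above a set limit, or at least 3 SD above the negative control mean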;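 note: 0% = 35 nM protein with DMSO and 100% = 750 nM protein high control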
# RORg DNA counter: RORgamma DNA-binding activity, dose-response counter-screen. shares compounds with NR1D1 modulator. purified RORgamma protein-FITC-DNA binding, fluorescence polarization. IC50, µM. 8% of 910 active;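 active = Compounds whose fitted half-maximal concentration for disrupting protein-DNA binding is below 10 micromolar; the record names Rev-erb in its text, so the target is in doubt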
# Active calls of the source: *; i = inactive; . = not tested or not shown.
SMILES,NR2E3 ag-1,NR1D1 modulator,MC4R antagonist,NR2E3 ag-2,PG9 Ab binder,MC4R barr agon,Rev-erbA confirm,others
Cc1cc(Br)cn2c(Cc3cccc(F)c3)c(-c3ccc(C#N)cc3)nc12,-3,27*,.,.,9.2*,.,13*,PG9 binder conf=15*;PGV04 Ab binding=21*
CCCCN1C[C@@H](COCc2ccccc2)Oc2cccc(F)c2S1(=O)=O,.,17*,.,.,.,.,0,
CCOc1nc(-c2ccccc2)ccc1-c1noc(-c2cccs2)n1,-28,40*,6,0,1,2,14,
CCOc1ccc(CCNC(=O)c2cc(-c3ccccc3)c(N3CCOCC3)s2)cc1,-50,91*,18,3,2,0,80*,RORg DNA counter=>40
COc1cc(OC)cc(C(=O)NCC(=O)OCC(=O)NC2CCCc3ccccc32)c1 (centres undefined),-18,3,2,.,-1,-1,.,
Cc1sc2ncnc(SCC(=O)NC(=O)c3cccn3C)c2c1C,2,39*,2,-112,53*,4,25*,PG9 binder conf=55*;PGV04 Ab binding=66*
O=C(Cc1cccs1)Nc1ccc(-c2nnc(-c3ccccc3)o2)cc1,-12,4,4,1,8,0,.,
C(=N\N1CCN(Cc2ccccc2)CC1)/c1cccs1,-35,2,4,-6,0,-1,.,
CCOC(=O)CN1C(=O)C(=O)N(Cc2c(Cl)cccc2Cl)C1=O,-11,-1,-1,1,-1,-1,.,
Cc1nc(SCC(=O)NCc2ccccc2)c2c(=O)n(C)c(=O)n(C)c2n1,-29,0,7,0,14*,0,.,PG9 binder conf=5;PGV04 Ab binding=8
O=c1c2ccccc2[nH]c(=S)n1Cc1ccc2c(c1)OCO2,-17,38*,12,-3,8.6*,6,48*,PG9 binder conf=12*;PGV04 Ab binding=22*;RORg DNA counter=>40
COc1cc2nc(=S)n3[nH]c(COc4ccccc4C)nc3c2cc1OC,-11,-3,7,6,-2,-4,.,
O=C(Nc1cccc2nsnc12)c1ccc2c(c1)OCO2,-43,-2,0,-1,-1,-2,.,
CCCOc1cccc(C2/C(=C(\O)c3ccc4c(c3)OCCO4)C(=O)C(=O)N2CCCn2ccnc2)c1 (centres undefined),3,4,2,7,0,-1,.,
Cc1cccc(Nc2nn3c(=O)c4ccccc4nc3s2)c1,-94,299*,-1,-2,28*,5,289*,PG9 binder conf=62*;PGV04 Ab binding=69*;RORg DNA counter=i
O=S(=O)(Nc1ccccn1)c1ccc(C2CCCCC2)cc1,30,-2,-3,-1,0,0,.,
Cc1ccc(N2C(=O)C3CC(c4ccccc4)=C4C5C=CC(C6C(=O)N(c7ccc(C)cc7C)C(=O)C56)C4C3C2=O)c(C)c1 (centres undefined),-3,.,6,-4,.,0,.,
CCOC(=O)c1ccc(-c2ccc3oc(-c4ccsc4)cc(=O)c3c2)cc1F,5,58*,-1,.,-1,-1,12,
COCCNc1nc2sc3c(c2c(=O)n1Cc1ccco1)CCCCC3,-71,49*,11,-1,8.7*,2,23*,PG9 binder conf=10*;PGV04 Ab binding=11*
CCCCOC(=O)c1ccc(NC(=O)CSC2=Nc3ccccc3C3CC=NN23)cc1 (centres undefined),-5,4,10,1,0,1,.,
CCOC(=O)c1sc2nc(C)nc(NCCc3ccc(S(N)(=O)=O)cc3)c2c1C,-15,40*,23,3,18*,4,16,PG9 binder conf=27*;PGV04 Ab binding=47*
CCCCC1=CC2=C(c3ccco3)C(=O)C(C)(OC(=O)c3ccc(OC)cc3)C(=O)C2=CN1C(CO)CO (centres undefined),5,-9,4,7,13*,-2,.,PG9 binder conf=14*;PGV04 Ab binding=17*
COc1ccc2nc(SCC(=O)NC3CCCC3)c(C)cc2c1,-29,29*,-4,9,34*,-2,32*,PG9 binder conf=26*;PGV04 Ab binding=33*;RORg DNA counter=>40
C[C@@H](OC(=O)c1[nH]cnc1C(=O)N1CCc2ccccc2C1)c1ccccc1,-4,-2,3,.,0,1,.,
COC(=O)[C@@]1(Cc2ccccc2)[C@H]2c3cc(C(=O)N4CCCC4)n(Cc4ccsc4Br)c3C[C@H]2CN1C(=O)c1ccccc1,.,-2,.,-3,-1,.,.,
SMILES,NR2E3 ag-1,NR1D1 modulator,MC4R antagonist,NR2E3 ag-2,PG9 Ab binder,MC4R barr agon,Rev-erbA confirm,others
Cc1ccc(O)c(N=CC2=C(O)c3ccccc3C2=O)c1,-49,6,-4,14,18*,3,.,PG9 binder conf=24*;PGV04 Ab binding=31*
CCN(CC(=O)Nc1c(C(=O)OC)[nH]c2ccc(Cl)cc12)c1ccc2c(c1)OCO2,6,-1,-11,0,0,-2,.,
CCOc1ccc(-n2c([S-])c(C(=O)Nc3ccc(S(=O)(=O)N4CCOCC4)cc3)[n+]3cc(C(N)=O)ccc23)cc1,6,91*,2,2,-1,0,43*,RORg DNA counter=>40
CC(=O)c1ccc(N2CCN(S(=O)(=O)c3ccc4c(c3)NC(=O)CO4)CC2)cc1,-1,38*,7,3,22*,1,22*,PG9 binder conf=28*;PGV04 Ab binding=39*
Cc1cc(NC(=O)CSc2cc(C)c3ccccc3n2)no1,-16,23*,1,.,13*,-1,4,PG9 binder conf=16*;PGV04 Ab binding=42*
Cc1cc(NC(=O)CSc2nc(C(C)(C)C)nc3ccccc23)no1,-28,36*,-8,-1,36*,-2,13,PG9 binder conf=44*;PGV04 Ab binding=55*
CN(CCO)c1ccc(C=NNc2ccc([N+](=O)[O-])cc2S(=O)(=O)Nc2ccccc2C(=O)O)cc1,5,21*,-1,.,-2,-4,4,
O=C1c2cccc3cccc(c23)C(=O)N1OS(=O)(=O)c1ccccc1,5,59*,0,3,28*,2,10,PG9 binder conf=28*;PGV04 Ab binding=62*
Cc1cccc(C(=O)NC(=O)Nc2c(C)cc(C)nc2C)c1,-39,-4,-4,0,-1,-2,.,
O=C(CNC(=O)c1sc2ccccc2c1Cl)Nc1ccccc1F,-44,44*,3,6,12*,-1,10,PG9 binder conf=17*;PGV04 Ab binding=32*
Cc1c(C)c2cc3c(C)coc3cc2oc1=O,23,5,0,3,-1,1,.,
COc1ccc2c(COC(=O)c3n[nH]c4ccccc34)cc(=O)oc2c1,-98,59*,1,0,62*,7,34*,PG9 binder conf=53*;PGV04 Ab binding=57*;RORg DNA counter=>40
CC(C)CC(NS(=O)(=O)c1ccc2c(c1)oc(=O)n2C)C(=O)N1CC=C(c2ccccc2)CC1 (centres undefined),-12,0,8,1,2,0,.,
